{"source": "ChEMBL document CHEMBL3098079", "about": "“Discovery of hybrid Hsp90 inhibitors and their anti-neoplastic effects against gefitinib-resistant non-small cell lung cancer (NSCLC)” (2014)", "key": {"[1]": {"system": "NCI-H1975", "experiment": "Antiproliferative activity against gefitinib-resistant human NCI-H1975 cells after 1 to 3 days by MTS assay", "format": "functional", "outline": "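H1975 (gefitinib-resistant NSCLC, T790M/L858R EGFR) cells exposed to compound at a range of concentrations; viability read by MTS assay at 1, 2 and 3 days of treatment. Data given as mean ± SD, n = 4.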"}, "[2]": {"biological_target": "Heat shock protein HSP 90-beta (Homo sapiens) (UniProt P08238)", "sequence (P08238 whole entry)": "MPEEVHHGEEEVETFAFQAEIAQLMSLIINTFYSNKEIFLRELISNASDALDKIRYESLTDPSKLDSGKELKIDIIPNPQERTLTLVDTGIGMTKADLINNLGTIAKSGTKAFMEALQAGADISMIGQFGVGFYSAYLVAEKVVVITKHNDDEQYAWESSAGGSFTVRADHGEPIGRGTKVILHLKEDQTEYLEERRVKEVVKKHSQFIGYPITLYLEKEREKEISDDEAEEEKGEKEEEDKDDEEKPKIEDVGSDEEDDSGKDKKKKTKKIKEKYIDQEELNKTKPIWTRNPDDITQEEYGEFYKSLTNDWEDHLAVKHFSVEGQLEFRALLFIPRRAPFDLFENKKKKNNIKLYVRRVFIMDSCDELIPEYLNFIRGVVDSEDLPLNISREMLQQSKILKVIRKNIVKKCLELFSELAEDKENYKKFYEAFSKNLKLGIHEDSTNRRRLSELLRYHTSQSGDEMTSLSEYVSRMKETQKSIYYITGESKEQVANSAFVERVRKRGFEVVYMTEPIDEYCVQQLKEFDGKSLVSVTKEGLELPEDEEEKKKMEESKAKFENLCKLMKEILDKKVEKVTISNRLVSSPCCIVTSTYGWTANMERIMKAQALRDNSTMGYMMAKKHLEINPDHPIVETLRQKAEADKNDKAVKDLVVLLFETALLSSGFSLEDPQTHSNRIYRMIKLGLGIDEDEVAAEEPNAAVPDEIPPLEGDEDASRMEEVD", "experiment": "Inhibition of HSP90 in gefitinib-resistant human NCI-H1975 cells assessed as degradation of EGFR at 40 uM after 24 hrs by Western blot method", "format": "cell-based", "outline": "(§1)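 H1975 cells treated 24 h with each compound at 40 μM; Hsp90 client proteins and Hsp70 probed by Western blot. Geldanamycin (1 μM) as positive control, DMSO as negative control.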"}, "[3]": {"biological_target": "Heat shock protein HSP 90-beta (Homo sapiens) (UniProt P08238)", "experiment": "Inhibition of HSP90 in gefitinib-resistant human NCI-H1975 cells assessed as downregulation of Thr202/Tyr204 phosphorylated ERK1/2 level at 1 to 100 uM after 24 hrs by Western blot method", "format": "cell-based", "outline": "(§2)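 Dose-response immunoblotting: H1975 cells incubated 24 h with increasing compound concentrations, then lysates probed by Western blot for Hsp90 clients (EGFR, Her2, Met, Akt), downstream signaling proteins and Hsp70. Geldanamycin (1 μM) positive control; DMSO negative control.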"}, "[4]": {"biological_target": "Heat shock protein HSP 90-beta (Homo sapiens) (UniProt P08238)", "experiment": "Inhibition of HSP90 in gefitinib-resistant human NCI-H1975 cells assessed as downregulation of Ser473 phosphorylated AKT level at 1 to 100 uM after 24 hrs by Western blot method", "format": "cell-based", "outline": "as §2"}, "[5]": {"biological_target": "Heat shock protein HSP 90-beta (Homo sapiens) (UniProt P08238)", "experiment": "Inhibition of HSP90 in gefitinib-resistant human NCI-H1975 cells assessed as downregulation of Tyr1068 phosphorylated EGFR level at 1 to 100 uM after 24 hrs by Western blot method", "format": "cell-based", "outline": "as §2"}, "[6]": {"system": "NCI-H1975", "experiment": "Downregulation of ERK1/2 in gefitinib-resistant human NCI-H1975 cells at 1 to 100 uM after 24 hrs by Western blot method", "format": "functional, cell-based", "outline": "as §2"}, "[7]": {"biological_target": "Heat shock protein HSP 90-beta (Homo sapiens) (UniProt P08238)", "experiment": "Inhibition of HSP90 in gefitinib-resistant human NCI-H1975 cells assessed as transcriptional upregulation of Hsp70 after 24 hrs by Western blot method", "format": "cell-based", "outline": "as §2"}, "[8]": {"biological_target": "Heat shock protein HSP 90-beta (Homo sapiens) (UniProt P08238)", "experiment": "Inhibition of HSP90 in gefitinib-resistant human NCI-H1975 cells assessed as degradation of AKT after 24 hrs by Western blot method", "format": "cell-based", "outline": "as §2"}, "[9]": {"biological_target": "Heat shock protein HSP 90-beta (Homo sapiens) (UniProt P08238)", "experiment": "Inhibition of HSP90 in gefitinib-resistant human NCI-H1975 cells assessed as degradation of MET after 24 hrs by Western blot method", "format": "cell-based", "outline": "as §2"}, "[10]": {"biological_target": "Heat shock protein HSP 90-beta (Homo sapiens) (UniProt P08238)", "experiment": "Inhibition of HSP90 in gefitinib-resistant human NCI-H1975 cells assessed as degradation of HER2 after 24 hrs by Western blot method", "format": "cell-based", "outline": "as §2"}, "[11]": {"biological_target": "Heat shock protein HSP 90-beta (Homo sapiens) (UniProt P08238)", "experiment": "Inhibition of HSP90 in gefitinib-resistant human NCI-H1975 cells assessed as degradation of EGFR after 24 hrs by Western blot method", "format": "cell-based", "outline": "as §2"}, "[12]": {"biological_target": "Heat shock protein HSP 90-beta (Homo sapiens) (UniProt P08238)", "experiment": "Inhibition of HSP90 in gefitinib-resistant human NCI-H1975 cells assessed as transcriptional upregulation of Hsp70 at 40 uM after 24 hrs by Western blot method", "format": "cell-based", "outline": "as §1"}, "[13]": {"biological_target": "Heat shock protein HSP 90-beta (Homo sapiens) (UniProt P08238)", "experiment": "Inhibition of HSP90 in gefitinib-resistant human NCI-H1975 cells assessed as degradation of AKT at 40 uM after 24 hrs by Western blot method", "format": "cell-based", "outline": "as §1"}, "[14]": {"biological_target": "Heat shock protein HSP 90-beta (Homo sapiens) (UniProt P08238)", "experiment": "Inhibition of HSP90 in gefitinib-resistant human NCI-H1975 cells assessed as degradation of MET at 40 uM after 24 hrs by Western blot method", "format": "cell-based", "outline": "as §1"}, "[15]": {"biological_target": "Heat shock protein HSP 90-beta (Homo sapiens) (UniProt P08238)", "experiment": "Inhibition of HSP90 in gefitinib-resistant human NCI-H1975 cells assessed as degradation of HER2 at 40 uM after 24 hrs by Western blot method", "format": "cell-based", "outline": "as §1"}}, "note": "Active and inactive are the calls of the source. The calls are words filed in the database; no cut-off is given here.", "data": [{"smiles": "CCNC(=O)c1n[nH]c(-c2cc(Cl)c(O)cc2O)c1-c1ccc(OC)cc1", "values": [{"measurement": "GI50", "setting": "[1]", "value": 1, "unit": "µM"}]}, {"smiles": "CCCCn1c(Cc2cc(OC)c(OC)c(OC)c2)nc2c(N)ncnc21", "values": [{"measurement": "GI50", "setting": "[1]", "value": 50, "unit": "µM"}]}, {"smiles": "O=C(/C=C/c1ccc(O)cc1O)c1cc(Cl)c(O)cc1O", "values": [{"measurement": "inhibition", "setting": "[1]", "value": "Dose-dependent effect"}]}, {"smiles": "COc1ccc(/C=C/C(=O)c2cc(Cl)c(O)cc2O)c(OC)c1", "values": [{"measurement": "inhibition", "setting": "[1]", "value": "Dose-dependent effect"}]}, {"smiles": "COc1cc(/C=C/C(=O)c2cc(Cl)c(O)cc2O)cc(OC)c1OC", "values": [{"measurement": "inhibition", "setting": "[2]", "value": "Active"}, {"measurement": "GI50", "setting": "[1]", "value": 48, "unit": "µM"}, {"measurement": "inhibition", "setting": "[1]", "value": "Dose-dependent effect"}, {"measurement": "inhibition", "setting": "[3]", "value": "Active"}, {"measurement": "inhibition", "setting": "[4]", "value": "Active"}, {"measurement": "inhibition", "setting": "[5]", "value": "Active"}, {"measurement": "Activity", "setting": "[6]", "value": "inactive"}, {"measurement": "inhibition", "setting": "[7]", "value": "Dose-dependent effect"}, {"measurement": "inhibition", "setting": "[8]", "value": "Dose-dependent effect"}, {"measurement": "inhibition", "setting": "[9]", "value": "Dose-dependent effect"}, {"measurement": "inhibition", "setting": "[10]", "value": "Dose-dependent effect"}, {"measurement": "inhibition", "setting": "[11]", "value": "Dose-dependent effect"}, {"measurement": "inhibition", "setting": "[12]", "value": "Active"}, {"measurement": "inhibition", "setting": "[13]", "value": "Active"}, {"measurement": "inhibition", "setting": "[14]", "value": "Active"}, {"measurement": "inhibition", "setting": "[15]", "value": "Active"}]}]}
